FGF22 binding: binders of recombinant human FGF22 by thermal shift; Q9HCT0; SYPRO orange fluorescence; percent of sucrose octasulfate shift, DMSO zero; activity (Tm shift, normalised), % at 9.99 µM; actives 1.5% (n = 340,000); AID 651658;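 active = mean Tm shift, scaled 0 neutral to 100 positive control, at about 1.3% or above, every replicate too, limit read from the data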
Target sequence (Q9HCT0 whole entry, looked up): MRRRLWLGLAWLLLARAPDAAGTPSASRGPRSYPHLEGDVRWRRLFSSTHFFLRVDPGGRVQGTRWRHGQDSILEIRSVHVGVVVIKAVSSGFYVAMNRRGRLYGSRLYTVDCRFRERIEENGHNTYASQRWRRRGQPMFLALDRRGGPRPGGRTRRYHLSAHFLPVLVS
ASAP1 inh: blocks human ASAP1-stimulated Arf1 GTP hydrolysis | Q9ULH1 | actives 0.19% (n = 360,000) | GDP FP detection | inhibition, % at 16.5 µM; in the data active = inhibition above about 25%
Efflux pump mplx: antifungal efflux pump inhibition, Nile Red retention. inhibition, % at 10 µM. S. cerevisiae Candida pump triplex. actives 0.44% (n = 330,000);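 active = plate passing quality check with inhibition over a set limit, or well fluorescence over plate mean plus 4 SD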;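 note: Nile Red retained in pooled yeast measured as flow cytometry median fluorescence; higher means more Nile Red kept so more efflux inhibition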
Rtt109 Vps75: inhibitors of Candida albicans Rtt109/Vps75 histone acetyltransferase; inhibition, % at 34.9 µM; Q5AAJ8; actives 0.16% (n = 330,000); purified Rtt109/Vps75, ThioGlo CoA-SH fluorescence, 4 h;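 active = inhibition of at least 50% in every replicate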
Target sequence (Q5AAJ8 whole entry, looked up): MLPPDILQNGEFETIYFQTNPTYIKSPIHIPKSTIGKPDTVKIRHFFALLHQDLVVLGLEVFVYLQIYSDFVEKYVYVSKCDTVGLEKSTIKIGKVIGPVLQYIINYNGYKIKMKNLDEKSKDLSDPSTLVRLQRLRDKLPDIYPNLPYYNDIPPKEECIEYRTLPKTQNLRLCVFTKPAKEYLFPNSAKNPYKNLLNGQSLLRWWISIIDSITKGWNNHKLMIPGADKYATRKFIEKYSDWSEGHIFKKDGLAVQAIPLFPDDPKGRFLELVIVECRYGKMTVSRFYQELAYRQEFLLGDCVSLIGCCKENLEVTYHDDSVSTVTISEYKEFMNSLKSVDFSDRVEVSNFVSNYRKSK
ARFGAP1 inhibitor: inhibits rat ARF GTPase activating protein 1; Q62848; Arfgap1-stimulated ARF1 GTP hydrolysis, GDP FP detection; inhibition, % at 16.5 µM; actives 0.26% (n = 360,000);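 active = inhibition above a per-plate limit, mean inhibition of low control wells plus 3 SD, cut at about 25% in these data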
Target sequence (Q62848 1-136 limits assumed): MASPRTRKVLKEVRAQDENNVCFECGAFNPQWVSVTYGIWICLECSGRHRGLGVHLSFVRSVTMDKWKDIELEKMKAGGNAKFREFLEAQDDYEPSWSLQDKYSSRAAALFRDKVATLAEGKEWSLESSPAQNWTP
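material = rat Arfgap1 catalytic domain, aa 1-136 | also added = human ARF1(Δ1-17)-GTP substrate | compound dosing = one concentration, 16.5 µM, DMSO 1.26% | times = GTP hydrolysis reaction 2 h at 25 °C | measured by = FP, GDP Alexa 633 tracer displaced from anti-GDP antibody, 620/688 nm | evaluation = percent inhibition of Arfgap1-stimulated GTP hydrolysis | replication = single well per compound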
ASAP1 inh confirm: ASAP1 inhibition confirmed; shares compounds with ASAP1 inh; inhibition, % at 16.5 µM; actives 37% (n = 620); ASAP1-stimulated Arf1 GTPase, GDP fluorescence polarization;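 active = mean inhibition over triplicates exceeds the hit threshold derived for the earlier primary screening run, cut at about 25% in these data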
Each line names hits and unclear results; the compound was inactive in the other large screens (follow-up assays come after a bar, where shown); ! = not confirmed by another sample. Hits are enriched below; roughly 1.9% of the tested compounds scored in any of these assays.

O=C1NC(Cc2c[nH]c3ccccc23)C(=O)N1Cc1ccc(CN2C(=O)NC(Cc3c[nH]c4ccccc34)C2=O)cc1 (stereo unspecified)	ASAP1 inh 29.4 | ASAP1 inh confirm inactive
Cc1cccc(NC(=O)[C@@H]2CCCN2S(=O)(=O)c2ccc(Cl)cc2)c1	none
O=C(C1CCCN(Cc2ccccc2[N+](=O)[O-])C1)N1CCCC1 (stereo unspecified)	ASAP1 inh 26.7 | ASAP1 inh confirm inactive
Cc1ccc(C(=O)NCCC2=CCCCC2)cc1S(=O)(=O)N1CCCCC1	ASAP1 inh 27.9 | ASAP1 inh confirm inactive
O=[N+]([O-])c1ccc(Nc2ccccc2)c2nonc12	none
O=C(Cn1nc(-c2ccc3c(c2)OCCO3)ccc1=O)Nc1ccc(-n2cnnn2)cc1	ASAP1 inh 35.7 | ASAP1 inh confirm 36.4
COc1cc2c(C#N)c(N3CCCC3)nc(N)c2c(N)n1	ASAP1 inh 43! | ASAP1 inh confirm inactive
Cc1ccc(NC(=O)c2ncn(CCCNCc3ccc4c(c3)OCO4)n2)cc1C	none (no result: Efflux pump mplx)
O=C(c1ccco1)N1CCN(S(=O)(=O)c2ccc3c(c2)CCN3C(=O)C2CCC2)CC1	none (no result: FGF22 binding)
O=C(O)CC1(CC(=O)Nc2cc(F)ccc2Cl)CCCCC1	ASAP1 inh 25 | ASAP1 inh confirm inactive
O=c1cc(-c2ccccc2)oc2c1ccc1ccccc12	none (no result: Efflux pump mplx, Rtt109 Vps75)
O=C(NCC[C@H]1CC[C@@H](NS(=O)(=O)c2ccccc2)[C@H](CO)O1)c1ccc2c(c1)OCO2	none (no result: ASAP1 inh, Efflux pump mplx, Rtt109 Vps75, ARFGAP1 inhibitor)
Nc1c(C(=O)O)cnc2c(-c3ccc(Cl)cc3)cnn12	none
COc1ccccc1N1CCN(C(=O)c2ccccc2SCC(=O)NCc2ccco2)CC1	none (no result: Efflux pump mplx)
CCOc1ccc2[nH]c(C(=O)N/N=C/c3ccccc3OC)cc2c1	ASAP1 inh 29.8 | ASAP1 inh confirm 27.7
Cc1ccc(OCCC(=O)OCC(=O)NC(=O)NC2CCCC2)cc1	none
CC(=O)c1ccc(CCCCc2ccc(C(C)=O)cc2)cc1	ASAP1 inh 25 (no result: Efflux pump mplx) | ASAP1 inh confirm inactive
C1CCC(Nc2nc3nonc3nc2N2CCSCC2)C1	none (no result: Rtt109 Vps75)
COc1ccccc1CCc1nnc(CCC(=O)N(C)Cc2ccncc2C)o1	none
CCOC(=O)C(C(=O)Nc1cccc(C)n1)C1CCCCC1 (stereo unspecified)	ASAP1 inh 26 (no result: FGF22 binding, Rtt109 Vps75) | ASAP1 inh confirm inactive
COc1ccc(NC(=S)Nc2ccc3nsnc3c2)cc1	ASAP1 inh 32.7, Rtt109 Vps75 54.2 (no result: FGF22 binding) | ASAP1 inh confirm inactive
O=C(COC(=O)C1CC(=O)N(Cc2ccco2)C1)c1ccc(OC(=O)c2ccco2)cc1 (stereo unspecified)	ASAP1 inh 28 (no result: FGF22 binding) | ASAP1 inh confirm inactive
COc1ccc(NC(=O)C[C@H]2C(=O)N(c3ccc(Br)cc3)C[C@@H]2c2ccc(OC)cc2)cc1	none (no result: Efflux pump mplx, Rtt109 Vps75)
COn1c(SC2CCCCC2)nc2ccccc2c1=O	ASAP1 inh 74.4 (no result: FGF22 binding) | ASAP1 inh confirm inactive
C[C@@H]1CN([C@@H](C)CO)C(=O)c2cccc(NS(=O)(=O)c3ccc(Cl)cc3)c2O[C@@H]1CN(C)CC1CCCCC1	none (no result: ASAP1 inh, Efflux pump mplx, Rtt109 Vps75, ARFGAP1 inhibitor)
C[C@H](O)C#Cc1cnc2c(c1)C(=O)N([C@@H](C)CO)C[C@@H](C)[C@H](CN(C)C(=O)Nc1ccc(C(F)(F)F)cc1)O2	none (no result: ASAP1 inh, Efflux pump mplx, Rtt109 Vps75, ARFGAP1 inhibitor)
CCOC(=O)C1=C(CSc2nc(-c3ccccc3)ccc2C#N)OC(N)=C(C#N)C1c1ccccc1 (stereo unspecified)	ASAP1 inh 27 (no result: FGF22 binding) | ASAP1 inh confirm inactive
CCNC(=O)c1ccc(CSc2nc3ccccc3s2)cc1	ASAP1 inh 27.1 | ASAP1 inh confirm inactive
CC(=O)C1=C(C)OC2(O)c3ccccc3C(=O)C12O (stereo unspecified)	ASAP1 inh 43 (no result: FGF22 binding, Rtt109 Vps75) | ASAP1 inh confirm inactive
COc1ccc(/C=C2\C(=O)NC(=S)N2C(=O)c2ccc(F)cc2)cc1	ASAP1 inh 24.9 (no result: FGF22 binding) | ASAP1 inh confirm inactive
CCOc1ccc(Br)cc1S(=O)(=O)Nc1ccc(C(=O)OCC(=O)N(C)c2ccccc2)cc1	ASAP1 inh 26 (no result: FGF22 binding) | ASAP1 inh confirm inactive
COc1ccc(NC(=S)NCCc2ccccc2)c(OC)c1	none
Cc1cccc(C(=O)NCC(=O)N2CCN(c3ccc(Cl)cc3)CC2)c1	none
O=C(O)c1ccc(N/N=C/C(Br)=C/c2ccccc2)cc1	none
O=C(N/N=C/c1ccc(Br)s1)c1ccc([N+](=O)[O-])cc1	ASAP1 inh 36 | ASAP1 inh confirm 97
COc1cccc(C(=O)N2c3ccccc3Sc3ccccc32)c1	none
COc1ccc(S(=O)(=O)NNC(=S)NCCc2ccccc2)c(OC)c1	ASAP1 inh 26 | ASAP1 inh confirm inactive
Cc1ccccc1/C=C/c1cc[n+](C)cc1	none
O=C1CN(C(=O)COC(=O)c2ccco2)c2ccccc2N1	none
COc1ccc(-c2csc(NC(=O)CN3C(=O)C4CCCCC4C3=O)n2)cc1OC (stereo unspecified)	none
COc1ccc(C(C)=O)cc1COC(=O)c1ccc2c(c1)OCCO2	ASAP1 inh 28 | ASAP1 inh confirm inactive
OCc1cn(-c2ccccc2)nc1-c1cc2ccccc2o1	none
CCC(=O)N1[C@@H](CO)[C@@H](c2ccccc2)[C@@H]1CN(CC)C(=O)c1cccc(F)c1	none (no result: ASAP1 inh, Efflux pump mplx, Rtt109 Vps75, ARFGAP1 inhibitor)
CC(=O)N(C)c1ccc(NC(=O)Nc2ccc(C)c(C)c2)cc1	ASAP1 inh 26.6 (no result: Rtt109 Vps75) | ASAP1 inh confirm inactive
CC1CCc2c(sc(NC(=O)c3ccco3)c2C(=O)O)C1 (stereo unspecified)	ASAP1 inh 27 | ASAP1 inh confirm inactive
COc1ccc(Br)cc1C(=O)NC(=S)Nc1ccc(CN2CCOCC2)cc1	ASAP1 inh 27.2 | ASAP1 inh confirm inactive
COc1cc2c(C#N)c(N3CCN(C)CC3)nc(N)c2c(N)n1	none (no result: FGF22 binding)
CCN1CCN(c2cc(C)c3cc(NC(=O)c4ccc(OC)c(OC)c4)ccc3n2)CC1	ASAP1 inh 37 | ASAP1 inh confirm 50
O=C(CCCN1C(=O)/C(=C/c2ccc(F)cc2)SC1=S)NCCCn1ccnc1	ASAP1 inh 26 | ASAP1 inh confirm inactive
COc1ccc(/C=N/NC(=O)c2nc(-c3ccccc3)cc(-c3ccccc3)n2)cc1O	ASAP1 inh 25.9 (no result: FGF22 binding) | ASAP1 inh confirm 32.4
O=C(c1cccnc1)C1CCCN(Cc2nc(Cc3ccccc3F)no2)C1 (stereo unspecified)	none
O=C(Nc1ccc(OC(F)(F)F)cc1)N1CCN(c2ccnc3cc(Cl)ccc23)CC1	ASAP1 inh 25 | ASAP1 inh confirm inactive
CCC(=O)N1CCC2(CC1)CN(Cc1nccs1)[C@H](CO)c1c2c2ccc(OC)cc2n1C	none (no result: ASAP1 inh, Efflux pump mplx, Rtt109 Vps75, ARFGAP1 inhibitor)
COc1cc(/C=C/C(=O)OCC(=O)Nc2cc(S(=O)(=O)N3CCOCC3)ccc2Cl)cc(OC)c1OC	none
O=C1Cc2ccccc2C(=O)N1CCc1ccccc1	ASAP1 inh 33 | ASAP1 inh confirm inactive

High-throughput results from PubChem BioAssay.
